Assay results from different studies.
Compare with care: the assays were run in different laboratories.

Cc1noc(C)c1Cn1cc(N2C(=O)CN(Cc3cccc(O)c3)C2=O)cn1
concentration (male Sprague-Dawley rat, plasma; oral, 10 mg/kg, 4 h): 2.72 ng/mL

CCc1cc(-c2noc(-c3cc(OC)nc(C4CCCC4)c3)n2)cc(C)c1OC[C@@H](O)CO
concentration (Wistar rat, plasma; oral, 10 mg/kg, 24 h, single dose): 350 ng/mL

COc1cc2c3c(n(CCCN4CCOCC4)c(=O)c2cc1OC)-c1cc2c(cc1C3=O)OCO2
half-life (male Fischer 344 rat, plasma; intravenous, 12 mg/m², single dose): 126 min

CCOC(=O)C1=C(C)N/C(=C/c2cc(C)n(-c3ccc(S(=O)(=O)C(F)(F)F)cc3)c2C)C1=O
half-life (metabolic stability; mouse, liver microsomes; 1 µM): 30 min

COc1cccc(-c2n[nH]c(SCc3ccccn3)n2)c1OC
concentration (male Sprague-Dawley rat, plasma; oral, 10 mg/kg, 2 h, single dose): 1160 ng/mL

COC(=O)[C@H](N)CSSC[C@@H](N)C(=O)OC
half-life (chemical stability; dog, plasma): 15.1 min

CCc1cc(OC)c2nccc(N3CCc4c(cc(Cn5ccnc5)cc4-c4cn(C)nc4C(F)(F)F)C3=O)c2c1
C0 (male Sprague-Dawley rat, plasma; intravenous, 3 mg/kg): 1150 ng/mL

CCOC(=O)C1=C(C)N/C(=C/c2cc(C)n(-c3cccc(C(F)(F)F)c3)c2C)C1=O
half-life (metabolic stability; mouse, liver microsomes; 1 µM): 18 min

Oc1c(Br)cc(Cl)c2cccnc12
C0 (Sprague-Dawley rat, plasma; intravenous, 2 mg/kg): 2400 ng/mL

Cc1ccc(-c2cc(C(F)(F)F)nn2-c2ccc(S(N)(=O)=O)cc2)cc1
concentration (male Sprague-Dawley rat, blood; oral, 20 mg/kg, 8 h): 11.1 µM

CCOC(=O)[C@@]12C[C@@H]1[C@@H](n1ccc3c(NC)nc(C#Cc4ccc(Cl)s4)nc31)[C@H](O)[C@@H]2O
concentration (male Sprague-Dawley rat, plasma; oral, 10 mg/kg, 15 min): 45.5 ng/mL

CCOC(=O)C1=C(C)N/C(=C/c2cc(C)n(-c3ccc(SC)cc3)c2C)C1=O
half-life (metabolic stability; mouse, liver microsomes; 1 µM): 26 min

COc1ccc2c(=O)n(C)c(-c3ccccc3)nc2c1
concentration (male Sprague-Dawley rat, brain; oral, 30 mg/kg, 2 h, single dose): 20 ng/g

CCc1cc(C(=O)NC)c2nccc(N3CCc4c(cc(Cn5ccnc5)cc4-c4cn(C)nc4C(F)(F)F)C3=O)c2c1
half-life (male Sprague-Dawley rat, plasma; oral, 50 mg/kg): 36 min

CCOC(=O)C1=C(C)N/C(=C/c2cc(C)n(-c3ccc(OC)cc3)c2C)C1=O
half-life (metabolic stability; mouse, liver microsomes; 1 µM): 32 min

Cc1noc(C)c1Cn1cc(N2C(=O)N(Cc3cccc(O)c3)C(C)(C)C2=O)cn1
concentration (male Sprague-Dawley rat, plasma; oral, 100 mg/kg, 4 h, single dose): 2.9 ng/mL
